Tests used:
Mus musculus [1] = assay: Immunomodulatory activity in po dosed mouse assessed as reduction in peripheral lymphocyte count measured after 24 hrs; format: functional
Method in brief: (§1)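 Mice dosed orally over a dose titration; peripheral blood lymphocytes counted 4 h or 24 h after dosing. Each point is the mean % decrease versus vehicle controls (n = 5 per group, treated and control). ED₅₀ (mg/kg) derived from the titration.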

[2] = target: Sphingosine 1-phosphate receptor 3 (Homo sapiens, UniProt Q99500); assay: Agonist activity at human S1P3 receptor expressed in CHO cells assessed as induction of intracellular calcium level; format: functional, cell-based
Method in brief: (§2)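 Intracellular Ca²⁺ rise measured in CHO cells stably expressing human S1P₁ or S1P₃ receptor; EC₅₀ (nM) determined. Some values are the average of two assays.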

Mus musculus [3] = assay: Immunomodulatory activity in po dosed mouse assessed as reduction in peripheral lymphocyte count measured after 4 hrs; format: functional; method in brief: as §1
[4] = target: Sphingosine 1-phosphate receptor 1 (Homo sapiens, UniProt P21453); assay: Agonist activity at human S1P1 receptor expressed in CHO cells assessed as induction of intracellular calcium level; format: functional, cell-based; method in brief: as §2
[5] = Oral bioavailability in rat at 1 mg/kg; format: ADME, organism-based; settings: in vivo
Plasma = assay: Plasma concentration in rat at 1 mg/kg, po; format: ADME, organism-based; parameters: dose 1 mg/kg, route oral; settings: in vivo
[6] = Tmax in rat at 1 mg/kg, po; format: ADME, organism-based; parameters: dose 1 mg/kg, route oral; settings: in vivo
[7] = AUC (0 to infinity) in rat at 1 mg/kg, po; format: ADME, organism-based; parameters: time infinity, dose 1 mg/kg, route oral; settings: plasma
[8] = Half life in rat at 1 mg/kg, po; format: ADME, organism-based; parameters: dose 1 mg/kg, route oral; settings: in vivo
[9] = Volume of distribution at steady state in rat at 1 mg/kg, iv; format: ADME, organism-based; parameters: dose 1 mg/kg, route intravenous; settings: in vivo, read-out: Vdss
[10] = Cmax in rat at 1 mg/kg, po; format: ADME, organism-based; parameters: dose 1 mg/kg, route oral; settings: in vivo
[11] = Total clearance in rat at 1 mg/kg, iv; format: ADME, organism-based; parameters: dose 1 mg/kg, route intravenous; settings: in vivo
[12] = Half life in rat at 1 mg/kg, iv; format: ADME, organism-based; parameters: dose 1 mg/kg, route intravenous; settings: in vivo
[13] = AUC (0 to infinity) in rat at 1 mg/kg, iv; format: ADME, organism-based; parameters: time infinity, dose 1 mg/kg, route intravenous; settings: plasma
[14] = AUC (0 to infinity) in rat at 1 mg/kg, po measured up to 24 hrs; format: ADME, organism-based; parameters: time infinity, dose 1 mg/kg, route oral; settings: plasma
[15] = AUC (0 to infinity) in rat at 1 mg/kg, iv measured up to 24 hrs; format: ADME, organism-based; parameters: time infinity, dose 1 mg/kg, route intravenous; settings: plasma
[16] = Oral bioavailability in rat at 1 mg/kg measured up to 24 hrs; format: ADME, organism-based; settings: in vivo
CHO = assay: Selectivity ratio of EC50 for human S1P3 receptor expressed in CHO cells to EC50 for S1P1 receptor expressed in CHO cells; format: cell-based
Method in brief: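 Ratio of EC₅₀ values from intracellular Ca²⁺ stimulation assays in CHO cells stably expressing human S1P₃ versus human S1P₁.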

Sphingosine 1-phosphate receptor 3, sequence (Q99500 whole entry): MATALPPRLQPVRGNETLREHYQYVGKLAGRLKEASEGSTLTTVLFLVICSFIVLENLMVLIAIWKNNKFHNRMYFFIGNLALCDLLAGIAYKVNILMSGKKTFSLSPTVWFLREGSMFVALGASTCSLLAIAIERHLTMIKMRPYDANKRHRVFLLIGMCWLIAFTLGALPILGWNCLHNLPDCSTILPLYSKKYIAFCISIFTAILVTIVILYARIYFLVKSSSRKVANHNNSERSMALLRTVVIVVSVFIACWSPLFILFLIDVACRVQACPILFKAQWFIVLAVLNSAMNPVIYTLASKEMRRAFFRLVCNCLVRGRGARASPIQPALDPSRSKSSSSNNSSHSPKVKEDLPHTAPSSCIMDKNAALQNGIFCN
Sphingosine 1-phosphate receptor 1, sequence (P21453 whole entry): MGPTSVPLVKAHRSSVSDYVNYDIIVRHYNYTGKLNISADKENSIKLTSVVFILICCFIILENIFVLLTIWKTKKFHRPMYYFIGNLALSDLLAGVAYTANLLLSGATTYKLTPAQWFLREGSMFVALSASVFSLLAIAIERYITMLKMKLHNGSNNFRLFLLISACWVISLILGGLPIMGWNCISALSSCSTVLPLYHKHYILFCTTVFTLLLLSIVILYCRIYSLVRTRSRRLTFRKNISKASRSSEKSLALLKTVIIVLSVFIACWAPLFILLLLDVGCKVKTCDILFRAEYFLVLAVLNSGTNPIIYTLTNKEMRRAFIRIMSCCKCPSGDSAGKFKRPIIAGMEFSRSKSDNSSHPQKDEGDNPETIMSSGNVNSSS

| SMILES | ED50 (Mus musculus [1]) | EC50 [2] | ED50 (Mus musculus [3]) | EC50 [4] | further results |
| --- | --- | --- | --- | --- | --- |
| CC1=C(CN2CC(C(=O)O)C2)CCc2cc(OCCCc3cccc(F)c3)ccc21.Cl | 0.69 mg/kg | 3900 nM | 0.15 mg/kg | 4 nM |  |
| CC1=C(CN2CC(C(=O)O)C2)CCc2cc(OC[C@H](C)Cc3ccc(F)cc3)ccc21.Cl | 0.55 mg/kg | 11000 nM |  | 0.85 nM |  |
| CC1=C(CN2CC(C(=O)O)C2)CCc2cc(OCCC(C)c3ccccc3)ccc21.Cl (racemic) |  | 22000 nM | > 0.3 mg/kg | 0.6 nM |  |
| CC1=C(CN2CC(C(=O)O)C2)CCc2cc(OC[C@H](Cc3ccc(F)cc3)C(C)C)ccc21.Cl | 0.68 mg/kg | > 30000 nM |  | 4.5 nM |  |
| CC1=C(CN2CC(C(=O)O)C2)CCc2cc(OCCCCc3ccccc3)ccc21 |  |  |  |  | bioavailability [5]: 85%; Cp (Plasma): 53 ng/mL; Tmax [6]: 4.7 h; AUC(0-inf) [7]: 3800 ng·h/mL; half-life [8]: 17 h |
| CC[C@H](COc1ccc2c(c1)CCC(CN1CC(C(=O)O)C1)=C2C)Cc1ccc(F)cc1.Cl | 0.77 mg/kg | 29300 nM |  | 1.1 nM |  |
| CC1=C(CN2CC(C(=O)O)C2)CCc2cc(OCC(C)Cc3ccccc3)ccc21.Cl (racemic) |  | 20800 nM | 0.19 mg/kg | 0.66 nM |  |
| CC1=C(CN2CC(C(=O)O)C2)CCc2cc(OCCCc3ccc(F)cc3)ccc21.Cl | 0.25 mg/kg | 3200 nM | 0.055 mg/kg | 0.84 nM | bioavailability [5]: 106%; Vd [9]: 5.3 L/kg; Cmax [10]: 159 ng/mL; Cp (Plasma): 88 ng/mL; Tmax [6]: 4.7 h; clearance [11]: 3.2 mL/min/kg; half-life [12]: 21 h; AUC(0-inf) [7]: 5700 ng·h/mL; AUC(0-inf) [13]: 5400 ng·h/mL; half-life [8]: 24 h |
| CC1=C(CN2CC(C(=O)O)C2)CCc2cc(OC[C@@H](C)Cc3ccc(F)cc3)ccc21.Cl | 0.22 mg/kg | 9450 nM |  | 0.37 nM | Vd [9]: 5.7 L/kg; Cmax [10]: 103 ng/mL; Cp (Plasma): 69 ng/mL; Tmax [6]: 4.7 h; clearance [11]: 4 mL/min/kg; AUC(0-inf) [14]: 2000 ng·h/mL; half-life [12]: 19 h; AUC(0-inf) [15]: 2600 ng·h/mL; half-life [8]: 57 h; bioavailability [16]: 75% |
| CC1=C(CN2CC(C(=O)O)C2)CCc2cc(OC[C@@H](C)Cc3ccc(Cl)cc3)ccc21.Cl | 0.095 mg/kg | 8200 nM |  | 0.55 nM | bioavailability [5]: 62%; Ratio EC50 (CHO): 15000; Vd [9]: 3.9 L/kg; Cmax [10]: 184 ng/mL; Cp (Plasma): 87 ng/mL; Tmax [6]: 4.7 h; clearance [11]: 2 mL/min/kg; half-life [12]: 27 h; AUC(0-inf) [7]: 5500 ng·h/mL; AUC(0-inf) [13]: 9000 ng·h/mL; half-life [8]: 20 h |
| CC1=C(CN2CC(C(=O)O)C2)CCc2cc(OCCCc3ccccc3)ccc21.Cl |  | 5000 nM | 0.4 mg/kg | 3 nM |  |
| CC1=C(CN2CC(C(=O)O)C2)CCc2cc(OCCCc3ccccc3F)ccc21.Cl | 0.75 mg/kg | 2900 nM | 0.13 mg/kg | 2.7 nM |  |
| CC1=C(CN2CC(C(=O)O)C2)CCc2cc(OCC(C)(C)Cc3ccccc3)ccc21 |  | > 30000 nM |  | 20 nM |  |
| CC1=C(CN2CC(C(=O)O)C2)CCc2cc(OC(C)CCc3ccccc3)ccc21 (stereo unspecified) |  | 14000 nM |  | 20 nM |  |

From ChEMBL document CHEMBL1932994, “Structure-activity relationship studies of S1P agonists with a dihydronaphthalene scaffold” (Bioorg Med Chem Lett, 2012)
